From ChEMBL document CHEMBL3244244, “Folate analogues altered in the C9-N10 bridge region: 11-thiohomofolic acid” (J Med Chem, 1979)
Values after ≈ are worked out from the molar mass of the structure shown. Values belong to the compound of their own block, whether it stands above or below them. Active and inactive are the calls of the source. The rule behind the calls is not given here.

Legend:
[1] = system: Lacticaseibacillus casei; experiment: Antifolate activity against Lactobacillus casei ATCC 7469 assessed as growth inhibition; type: functional, organism-based
[2] = system: Enterococcus faecium; experiment: Antifolate activity against Streptococcus faecium ATCC 8043 assessed as growth inhibition; type: functional, organism-based; conditions: for IC50: read-out: I50
[3] = target: Dihydrofolate reductase (Lactobacillus casei) (UniProt P00381); experiment: Activity of Lactobacillus casei DHFR; conditions: Lacticaseibacillus casei
Sequence of Dihydrofolate reductase (Lactobacillus casei) (P00381 whole entry): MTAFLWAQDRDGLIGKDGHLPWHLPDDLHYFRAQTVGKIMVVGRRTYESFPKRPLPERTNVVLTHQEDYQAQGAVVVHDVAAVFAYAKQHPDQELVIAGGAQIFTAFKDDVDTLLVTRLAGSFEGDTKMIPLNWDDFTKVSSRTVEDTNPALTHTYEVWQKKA
Procedure, shortened: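 The 7,8-dihydro form of the test folate analogue replaced the natural substrate in the previously described L. casei DHFR assay medium.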

[4] = system: Enterococcus faecium; experiment: Antifolate activity against Streptococcus faecium ATCC 8043 assessed as growth inhibition at 1.6 ug/ml; type: functional, organism-based
Procedure, shortened: (§1)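 Bacterial growth was run in each organism's own assay medium by earlier-reported methods, with test agent at 1.6 μg/mL.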

[5] = target: T1, Thymidylate synthase (Lactobacillus casei) (UniProt P00469); experiment: Inhibition of Lactobacillus casei thymidylate synthase; conditions: Lacticaseibacillus casei
T1 sequence (whole entry): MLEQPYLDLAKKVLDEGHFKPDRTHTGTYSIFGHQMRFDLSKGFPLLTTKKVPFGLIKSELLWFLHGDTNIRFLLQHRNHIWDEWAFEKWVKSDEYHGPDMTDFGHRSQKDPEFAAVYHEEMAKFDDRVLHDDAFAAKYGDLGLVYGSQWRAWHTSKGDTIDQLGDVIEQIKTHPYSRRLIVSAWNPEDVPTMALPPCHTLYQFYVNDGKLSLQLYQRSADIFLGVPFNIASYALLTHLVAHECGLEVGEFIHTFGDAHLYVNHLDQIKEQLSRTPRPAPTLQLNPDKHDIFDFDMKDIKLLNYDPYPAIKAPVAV

[6] = system: Lacticaseibacillus casei; experiment: Antifolate activity against Lactobacillus casei ATCC 7469 assessed as growth inhibition at 1.6 ug/ml; type: functional, organism-based; procedure, shortened: as §1
[7] = target: Dihydrofolate reductase (Lactobacillus casei) (UniProt P00381); experiment: Inhibition of Lactobacillus casei DHFR; conditions: Lacticaseibacillus casei

Structure (SMILES): Nc1nc(=O)c2nc(COc3ccc(C(=O)N[C@@H](CCC(=O)O)C(=O)O)cc3)cnc2[nH]1
growth inhibition (GI) [1]: Active
growth inhibition (GI) [2]: Active

Structure (SMILES): Nc1nc(=O)c2nc(CSc3ccc(C(=O)N[C@@H](CCC(=O)O)C(=O)O)cc3)cnc2[nH]1
growth inhibition (GI) [1]: Active
growth inhibition (GI) [2]: Active

Structure (SMILES): Nc1nc2ncc(CCSc3ccc(C(=O)O)cc3)nc2c(=O)[nH]1
growth inhibition (GI) [1]: inactive
growth inhibition (GI) [2]: inactive

Structure (SMILES): Nc1nc(=O)c2c([nH]1)NCC(CCNc1ccc(C(=O)N[C@@H](CCC(=O)O)C(=O)O)cc1)N2 (some centres not stated)
IC50 [2]: 0.7 ng/mL (≈ 1.52 nM)

Structure (SMILES): COC(=O)c1ccc(SCCc2cnc3nc(N)[nH]c(=O)c3n2)cc1
growth inhibition (GI) [1]: inactive
growth inhibition (GI) [2]: inactive

Activity [3]: Active
Structure (SMILES): Nc1nc(=O)c2c([nH]1)NCC(CCSc1ccc(C(=O)N[C@@H](CCC(=O)O)C(=O)O)cc1)=N2

Structure (SMILES): Nc1nc(=O)c2c([nH]1)NCC(CCSc1ccc(C(=O)N[C@@H](CCC(=O)O)C(=O)O)cc1)N2 (some centres not stated)
I50 [1]: 8 ×10⁻⁷ g/ml
IC50 [2]: 1.2 ng/mL (≈ 2.52 nM)

Activity [3]: inactive
inhibition [5]: inactive
inhibition [7]: inactive
Structure (SMILES): Nc1nc(O)c2nc(CCSc3ccc(C(=O)N[C@@H](CCC(=O)O)C(=O)O)cc3)cnc2n1
growth inhibition (GI) [4]: inactive
growth inhibition (GI) [6]: inactive
